# What was measured:
# [1] = target: T1, Phosphatidylinositol 4,5-bisphosphate 3-kinase catalytic subunit delta isoform (Homo sapiens, UniProt O00329); assay: Inhibition of recombinant PI3K p110delta using L-alpha-phosphatidylinositol as substrate and [gamma33P]ATP after 60 mins by thin layer chromatographic technique
# T1 sequence (O00329 whole entry): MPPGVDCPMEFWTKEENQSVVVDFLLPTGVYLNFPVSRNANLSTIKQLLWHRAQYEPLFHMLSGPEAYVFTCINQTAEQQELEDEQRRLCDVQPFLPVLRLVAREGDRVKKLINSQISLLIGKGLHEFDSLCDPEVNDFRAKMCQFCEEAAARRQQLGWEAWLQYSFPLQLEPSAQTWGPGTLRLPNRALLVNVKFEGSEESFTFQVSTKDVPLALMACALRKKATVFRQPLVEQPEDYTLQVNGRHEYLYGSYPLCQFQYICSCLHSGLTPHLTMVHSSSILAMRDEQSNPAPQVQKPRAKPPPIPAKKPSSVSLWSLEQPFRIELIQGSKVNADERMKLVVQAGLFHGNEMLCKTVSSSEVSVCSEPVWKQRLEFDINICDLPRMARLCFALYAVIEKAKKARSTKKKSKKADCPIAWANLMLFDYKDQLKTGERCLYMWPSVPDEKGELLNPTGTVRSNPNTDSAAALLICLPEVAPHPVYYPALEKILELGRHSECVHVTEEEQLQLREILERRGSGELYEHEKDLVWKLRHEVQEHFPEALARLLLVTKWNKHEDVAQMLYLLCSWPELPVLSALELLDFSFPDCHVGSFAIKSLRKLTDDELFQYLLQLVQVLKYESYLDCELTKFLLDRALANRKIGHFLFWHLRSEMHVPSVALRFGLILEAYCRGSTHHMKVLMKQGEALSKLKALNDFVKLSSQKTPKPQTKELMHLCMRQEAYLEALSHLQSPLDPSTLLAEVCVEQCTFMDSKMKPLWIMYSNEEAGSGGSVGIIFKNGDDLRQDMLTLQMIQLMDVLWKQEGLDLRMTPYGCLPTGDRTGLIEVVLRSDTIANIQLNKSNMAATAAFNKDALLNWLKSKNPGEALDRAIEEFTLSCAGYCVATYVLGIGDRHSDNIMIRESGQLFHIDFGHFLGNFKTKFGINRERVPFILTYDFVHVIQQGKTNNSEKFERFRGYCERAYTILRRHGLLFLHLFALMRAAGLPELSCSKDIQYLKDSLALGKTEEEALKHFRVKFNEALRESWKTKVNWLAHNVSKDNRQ
# How it was run: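 In-house recombinant class Ia PI3K isoform (0.1 µg) with L-α-phosphatidylinositol substrate in lipid kinase buffer (Tris–HCl pH 7.4, NaCl, EDTA), 1% DMSO final. Started with ATP mix (5 mM MgCl₂, 100 µM ATP plus [γ-³³P]ATP), 1 h at room temperature, stopped with 1 M HCl. Lipids extracted in two steps, separated by TLC, read by phosphorimager. Nine inhibitor concentrations; IC50 averaged over two experiments.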
# [2] = target: T2, Phosphatidylinositol 4,5-bisphosphate 3-kinase catalytic subunit alpha isoform (Homo sapiens, UniProt P42336, H1047R); assay: Inhibition of PI3K […] H1047R mutant-mediated PKB phosphorylation at Ser473 in human HCT116 cells after 15 mins by immunoblot analysis; format: cell-based, HCT-116
# T2 sequence (P42336 whole entry H1047R, canonical isoform): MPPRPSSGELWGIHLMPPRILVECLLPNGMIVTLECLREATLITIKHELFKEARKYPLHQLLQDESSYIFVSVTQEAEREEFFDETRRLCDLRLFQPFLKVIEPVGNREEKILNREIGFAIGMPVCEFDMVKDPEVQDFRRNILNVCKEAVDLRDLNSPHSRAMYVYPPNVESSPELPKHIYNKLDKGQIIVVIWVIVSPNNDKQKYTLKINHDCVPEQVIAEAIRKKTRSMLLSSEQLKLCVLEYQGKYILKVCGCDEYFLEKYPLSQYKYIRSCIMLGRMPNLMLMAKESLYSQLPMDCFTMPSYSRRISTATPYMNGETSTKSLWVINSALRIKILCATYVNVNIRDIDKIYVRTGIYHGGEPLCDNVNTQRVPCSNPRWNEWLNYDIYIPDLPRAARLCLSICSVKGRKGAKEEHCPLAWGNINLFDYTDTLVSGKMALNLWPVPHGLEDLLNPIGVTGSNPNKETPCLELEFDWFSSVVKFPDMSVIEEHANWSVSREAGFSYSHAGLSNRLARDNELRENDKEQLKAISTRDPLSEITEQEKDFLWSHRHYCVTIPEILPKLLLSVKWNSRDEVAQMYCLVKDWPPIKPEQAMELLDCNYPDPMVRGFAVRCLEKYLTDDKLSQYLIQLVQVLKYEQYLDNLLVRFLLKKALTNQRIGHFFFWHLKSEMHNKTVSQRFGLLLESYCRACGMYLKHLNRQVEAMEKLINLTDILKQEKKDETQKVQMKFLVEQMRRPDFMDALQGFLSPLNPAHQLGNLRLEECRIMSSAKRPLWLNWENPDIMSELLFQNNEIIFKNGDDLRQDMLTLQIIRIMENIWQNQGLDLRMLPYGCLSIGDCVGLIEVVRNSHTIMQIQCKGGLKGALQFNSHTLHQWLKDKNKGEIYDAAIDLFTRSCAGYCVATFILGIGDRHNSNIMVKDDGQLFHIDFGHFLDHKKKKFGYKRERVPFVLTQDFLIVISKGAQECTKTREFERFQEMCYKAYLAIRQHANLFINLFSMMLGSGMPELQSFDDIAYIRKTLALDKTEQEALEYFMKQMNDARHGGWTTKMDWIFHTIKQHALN
# How it was run: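 HCT-116 cells in MEM alpha with 10% FBS and penicillin/streptomycin were seeded, grown 1 day, then serum-starved overnight. They were exposed to a range of inhibitor concentrations in DMSO (0.1% final) for 15 min, then stimulated with 500 nM insulin for 5 min. Phospho-PKB (Ser473 or Thr308) was detected by immunoblotting.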
# [3] = target: T2, Phosphatidylinositol 4,5-bisphosphate 3-kinase catalytic subunit alpha isoform; assay: Inhibition of recombinant PI3K p110alpha H1047R mutant using L-alpha-phosphatidylinositol as substrate and [gamma33P]ATP after 60 mins by thin layer chromatographic technique
# HCT-116 = assay: Antitumor activity against human HCT116 cells xenografted in Rag1 knockout mouse assessed as tumor growth inhibition at 20 mg/kg, ip qd for 14 days relative to untreated control; format: functional; settings: HCT-116, ip, 336 h, route intraperitoneal, read-out: GI
# How it was run: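 Female specific-pathogen-free Rag1−/− mice, age-matched, inoculated subcutaneously with 5×10⁶ HCT-116 cells in PBS. Dosed ip at 20 mg/kg q.d. for 14 days in 7.5% DMSO/42.5% PEG-400/20% hydroxypropyl-β-cyclodextrin/30% water; controls received vehicle only; n = 7 per group. Tumour volume measured three times weekly; 1-way ANOVA with Holm-Sidak comparison at study end.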
# [4] = target: Serine/threonine-protein kinase mTOR (Homo sapiens, UniProt P42345); assay: Inhibition of mTOR
# [5] = Cytotoxicity against human NZOV9 cells expressing p110alpha Y1021C mutant assessed as inhibition of [3H]thymidine incorporation after 5 days; format: functional, cell-based
# How it was run: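 Early-passage lab-derived lines in α-MEM with insulin, transferrin, selenite and 5% FBS. Seeded at 1000 cells/well; drug added in 10-fold steps up to 20 µM. Incubated five days under 5% O₂/5% CO₂/90% N₂, with ³H-thymidine (0.04 µCi/well) over the last 6 h. Duplicates per dose; least-squares exponential fit; IC50 is the concentration giving 50% less incorporation.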
compound,measurement,setting,value
Cc1ccc([N+](=O)[O-])cc1S(=O)(=O)N(C)/N=C/c1cnn2ccc(C#N)cc12,IC50,[1],0.049 µM
same,IC50,[2],0.023 µM
same,IC50,[3],0.0005 µM
same,inhibition in vivo at 20 mg/kg,HCT-116,39.1%
same,IC50,[4],0.3 µM
same,IC50,[5],1.4 µM

# From ChEMBL document CHEMBL1926509, “Discovery of pyrazolo[1,5-a]pyridines as p110α-selective PI3 kinase inhibitors” (Bioorg Med Chem, 2012)
